Publication PMC2223364 (The Journal of General Physiology, 1999)
Values joined by “and” are separate entries in the source; they are usually repeats but may differ in a detail not shown here. Equal entries are not always repeated. Where two headings read alike, the source gives them in different places. Ends that are not written are not given here.

Columns and labels:
[1] = tested on: cyclic nucleotide–gated channels; conditions: ref Kramer et al., 1994; cited from earlier work
[2] = tested on: maxi-KCa channels; conditions: cited from earlier work
[3] = target: rat muscle maxi-KCa channel, internal pore (Rattus norvegicus, UniProt Q62976); assay: Single-channel block by ball peptide homologue; format: biochemical; conditions: for Kd: BP alone, +30 mV, 50 mM KCl, pH 7.4
Chain of rat muscle maxi-KCa channel, internal pore (Q62976 whole entry, the tested form may be a part): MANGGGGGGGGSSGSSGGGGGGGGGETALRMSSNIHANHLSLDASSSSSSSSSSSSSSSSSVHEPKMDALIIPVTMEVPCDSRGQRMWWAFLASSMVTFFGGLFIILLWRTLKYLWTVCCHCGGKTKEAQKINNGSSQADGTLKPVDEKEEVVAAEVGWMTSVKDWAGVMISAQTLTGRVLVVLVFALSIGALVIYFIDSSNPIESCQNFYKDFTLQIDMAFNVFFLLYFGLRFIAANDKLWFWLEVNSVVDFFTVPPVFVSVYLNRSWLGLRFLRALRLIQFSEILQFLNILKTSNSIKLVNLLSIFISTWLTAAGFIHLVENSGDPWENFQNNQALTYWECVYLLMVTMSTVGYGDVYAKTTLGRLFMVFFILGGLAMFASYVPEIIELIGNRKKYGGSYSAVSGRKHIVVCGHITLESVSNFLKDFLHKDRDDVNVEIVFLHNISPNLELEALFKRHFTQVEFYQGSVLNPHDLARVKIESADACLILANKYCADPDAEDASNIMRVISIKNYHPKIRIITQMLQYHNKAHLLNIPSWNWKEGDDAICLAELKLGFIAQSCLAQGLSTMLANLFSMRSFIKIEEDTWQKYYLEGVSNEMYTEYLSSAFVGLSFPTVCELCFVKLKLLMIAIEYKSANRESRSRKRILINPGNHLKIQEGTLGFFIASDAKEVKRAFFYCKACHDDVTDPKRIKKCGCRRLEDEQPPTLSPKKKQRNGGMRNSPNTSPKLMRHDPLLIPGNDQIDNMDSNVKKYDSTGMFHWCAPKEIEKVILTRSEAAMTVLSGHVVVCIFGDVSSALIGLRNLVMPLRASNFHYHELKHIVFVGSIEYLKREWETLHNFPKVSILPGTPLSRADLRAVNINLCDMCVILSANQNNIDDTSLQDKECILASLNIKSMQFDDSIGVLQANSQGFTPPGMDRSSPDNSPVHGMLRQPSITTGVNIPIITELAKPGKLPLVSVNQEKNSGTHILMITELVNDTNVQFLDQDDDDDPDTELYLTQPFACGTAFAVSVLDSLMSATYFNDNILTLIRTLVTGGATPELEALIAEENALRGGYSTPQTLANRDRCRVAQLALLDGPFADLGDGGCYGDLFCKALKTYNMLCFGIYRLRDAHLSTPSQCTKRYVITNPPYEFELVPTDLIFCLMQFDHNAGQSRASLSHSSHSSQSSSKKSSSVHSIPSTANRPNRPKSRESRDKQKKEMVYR
Procedure, shortened: (§1)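 Single rat skeletal muscle maxi-KCa channels were taken from plasma membrane vesicles and fused into planar bilayers of 80% POPE/20% POPC. Recordings used symmetrical 50 mM KCl and 10 mM MOPS-KOH, pH 7.4. Internal CaCl2 was 200 μM, raised to 500 μM in some experiments to keep open probability >0.9. Holding was +30 mV at 20–23°C, with Ag/AgCl electrodes and agar-KCl bridges.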

[4] = target: rat muscle maxi-KCa channel, intracellular sites (Rattus norvegicus, UniProt Q62976); assay: Ligand interaction of BP and DTX-I on single maxi-KCa channels, planar bilayer; format: biochemical
Chain of rat muscle maxi-KCa channel, intracellular sites (Q62976 whole entry): as the sequence (Q62976 whole entry, the tested form may be a part) above
Procedure, shortened: as §1

[5] = target: rat muscle maxi-KCa channel (large conductance Ca^2+-activated K^+ channel), intracellular site; assay: Ligand interaction of BPTI and DTX-I on single maxi-KCa channels, planar bilayer; format: biochemical
Procedure, shortened: as §1

[6] = target: rat muscle maxi-KCa channel (large conductance Ca^2+-activated K^+ channel), intracellular site; assay: Single-channel substate kinetics of one Kunitz inhibitor; format: biochemical
Procedure, shortened: as §1

[7] = tested on: maxi-KCa channel (external TEA site); assay: Fast block by external TEA in absence and presence of internal DTX-I; format: biochemical, rat; conditions: 460 nM DTX-I; P = 0.1
Procedure, shortened: as §1

[8] = tested on: maxi-KCa channel (external ChTX site); assay: Slow block by external charybdotoxin in absence and presence of internal DTX-I; format: biochemical, rat
[9] = tested on: serine proteinases (chymotrypsin/trypsin family); conditions: BPTI and related Kunitz molecules; ref Dufton, 1985; Capasso et al., 1997; cited from earlier work
[10] = read-out: Kd (studied alone), abstract, one-site binding kinetics, unoccupied channel

In the case of “Shaker ball peptide: 20-residue NH2 terminus of the Shaker K^+ channel of Drosophila that mediates rapid inactivation (MAAVAVLYVLGKKRQHRKKQ)”, the “block of cyclic nucleotide–gated channels” value [1] is listed as “blocks other types of ion channels” and the “block of maxi-KCa channels” value ([2]; ref Foster et al., 1992, Toro et al.) is listed as “known to block maxi-KCa channels by a pore-occlusion mechanism”.
Molecule MAAVAVLYVLGKKRQHRKKQ [BP] has a Kd ([3]; equilibrium dissociation constant B1 = b−1/b1 (BP from BBP), unoccupied channel, kinetic ratio) of 0.00716 µM, a Kd ([3]; equilibrium dissociation constant B1 from PU vs [BP] (Eq. 15), 4.5–6.5 h data pooled from three to seven single channels) of 0.00885 µM and a kon ([3]; pH 7.4, read-out: bimolecular association rate constant b1 (BP to U)) of 8.17e+07 M⁻¹ s⁻¹. It also gave a koff ([3]; pH 7.4, read-out: dissociation rate constant b−1 (BP from BBP)) of 0.585 s⁻¹, a Kd [4] of 0.057 µM and a kon ([4]; pH 7.4, read-out: association rate constant b2 (BP to SDTX)) of 1.85e+06 M⁻¹ s⁻¹. For the same molecule, the koff ([4]; read-out: dissociation rate constant b−2 (BP from BBP/DTX)) was 0.105 s⁻¹.
Work on “dendrotoxin I (QPLRKLCILHRNPGRCYQKIPAFYYNQKKKQCEGFTWSGCGGNSNRFKTIEECRRTCIRK; ends and bridges not checked; cysteine pairing not given here; UniProt P00979 1-60, looked up) [DTX-I]” yielded a Kd ([5]; read-out: equilibrium dissociation constant J2, DTX-I binding to BPTI-occupied channel, from slope of τBURST vs [BPTI], Eq. 7, 460 nM DTX-I, +30 mV, 50 mM KCl, pH 7.4) of 0.178 µM, a Kd ([4]; read-out: equilibrium dissociation constant J3 (DTX-I from BBP/DTX), DTX-I binding to BP-blocked state, from τBP, Eq. 19, +30 mV, 50 mM KCl, pH 7.4) of 0.139 µM and a Kd [6, 10] of 0.0165 µM. For the same molecule, the Kd ([6]; read-out: equilibrium dissociation constant J1 = j−1/4j1 (DTX-I from SDTX), DTX-I, unoccupied channel, +30 mV, 50 mM KCl, pH 7.4) was 0.0165 µM.
For `CC[N+](CC)(CC)CC` [TEA, tetraethylammonium], the “effect of internal TEA on BP association” value ([3]; data not shown) is given as “decreases the association rate of BP homologue in a competitive fashion”, the “binding interaction of external TEA with internal DTX-I” value [7] is given as “no detectable binding interaction” and the “effect of BPTI or DTX-I on blocking affinity of internal blocker” value ([2]; Ba^2+ with BPTI, internal TEA with DTX-I, ref Lucchesi and Moczydlowski, 1991) is given as “not significantly affected”. The “inhibition of ball peptide block by TEA” value ([2]; ref Toro et al., 1992) was “inhibits ball peptide block of the maxi-KCa channel in a strictly competitive fashion”.
In the case of charybdotoxin [ChTX], the “binding interaction of external ChTX with internal DTX-I” value ([8]; 460 nM internal DTX-I) is reported as “no detectable binding interaction”, the “koff of ChTX, presence of DTX-I” value ([8]; 460 nM internal DTX-I, +30 mV) is reported as 0.0350 ± 0.0003 s⁻¹ and the “kon of ChTX, presence of DTX-I” value ([8]; 460 nM internal DTX-I, +30 mV) is reported as 2.89 ± 0.51 × 10^7 s^−1M^−1. For the same molecule, the “koff of ChTX, absence of DTX-I” value ([8]; external ChTX (10 nM), +30 mV) was 0.0369 ± 0.0004 s⁻¹, the “kon of ChTX, absence of DTX-I” value ([8]; external ChTX (10 nM), +30 mV) was 2.77 ± 0.42 × 10^7 s^−1M^−1 and the Kd ([8]; read-out: Kd of ChTX (koff/kon), absence of DTX-I, external ChTX (10 nM), +30 mV) was 0.00133 ± 0.0002 µM.
For “bovine pancreatic trypsin inhibitor [BPTI]”, the “inhibition of chymotrypsin/trypsin family serine proteinases” value [9] is given as “potent inhibitors”, the “relief of the DTX substate” value ([5]; 8 μM BPTI, 460 nM DTX-I) is given as ~30% and the “slope of τBURST vs [BPTI]” value ([5]; BPTI titration at 460 nM DTX-I, measured) is given as 3.25 s/µM. For the same molecule, the “KApp for relief of normalized DTX-substate probability, best fit to Eq. 10” value ([5]; BPTI titration, 460 nM DTX-I) was 17.8 µM and 17.8 ± 1.7 µM, the “decrease of BPTI affinity when DTX-I is bound (K2/K1)” value ([5]; DTX-occupied vs unoccupied channel) was 11.7 fold and 11.7 ± 2.1 fold and ~11 fold and the “increase in mean τS-DTX” value ([5]; over 0–8 μM BPTI at 460 nM DTX-I) was 47%. The Kd ([5]; read-out: Kd of BPTI when DTX-I is bound, abstract, DTX-occupied channel) was 17.5 µM, the “probability of the channel residing in the fully open conductance state” value ([6]; 8 μM internal BPTI (1.0 at 0 μM), +30 mV) was ~0.15 and the “mean lifetime of BPTI-induced substate (τS)” value ([6]; BPTI alone, internal, 1-8 μM, +30 mV, symmetrical 50 mM KCl, 10 mM MOPS-KOH pH 7.4, 200 μM internal Ca2+, 20–23°C, mean of four τS means, single-exponential) was ~0.41 s and 0.411 ± 0.022 s. The “apparent association rate constant 4k1” value ([6]; BPTI alone, internal, fit of τU to Eq. 2, +30 mV, 50 mM KCl, pH 7.4) was 1.63 ± 0.07 × 10^6 s^−1M^−1, the “dissociation rate constant k−1” value ([6]; BPTI alone, internal, from τS (Eq. 1), ±SEM, +30 mV, 50 mM KCl, pH 7.4) was 2.43 ± 0.13 s⁻¹ and the “equilibrium dissociation constant K1 (kinetic ratio k−1/4k1)” value ([6]; BPTI, unoccupied channel, +30 mV, 50 mM KCl, pH 7.4) was 1.49 ± 0.10 µM and 1.49 µM. For the same molecule, the Hill coefficient n ([6]; fit of PU vs [BPTI]) was 1.0, the substate current level ([6]; ligand alone, internal, +30 mV) was ~27 % of unitary current and the Kd [6, 10] was 1.49 µM. The “binding kinetics when studied alone” value ([6]; words) was “one-site binding kinetics”.
